{
  "source": "paper PMC4408243",
  "about": "(Biochimica et biophysica acta, 2015)",
  "key": {"rat FABP1 [1]": {"target": "T1, rat FABP1 (Rattus norvegicus, UniProt P02692)", "T1 sequence (P02692 1-127)": "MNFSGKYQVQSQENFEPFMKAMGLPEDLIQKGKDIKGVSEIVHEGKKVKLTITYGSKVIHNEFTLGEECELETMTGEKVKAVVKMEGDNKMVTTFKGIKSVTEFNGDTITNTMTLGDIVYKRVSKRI", "test": "NBD-cholesterol fluorescence binding assay", "summary_of_the_method": "(§1)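 Recombinant FABP1 was titrated into NBD-cholesterol held at 20 nM, below its critical micellar concentration; human proteins ran 0–3.6 μM. Excitation was 490 nm and emission spectra were taken at 515–600 nm, 24°C. Emission maxima came from spectral analysis. Kd and Bmax were obtained by fitting the binding curve to a hyperbola. Data are mean ± SE, n = 3–5.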"}, "human FABP1 T94A variant": {"target": "T2, human FABP1 T94A variant (Homo sapiens, UniProt P07148, T94A)", "T2 sequence (P07148 1-127 T94A)": "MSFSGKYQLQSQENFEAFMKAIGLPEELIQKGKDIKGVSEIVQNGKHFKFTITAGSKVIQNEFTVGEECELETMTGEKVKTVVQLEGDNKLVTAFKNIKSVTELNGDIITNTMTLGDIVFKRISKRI", "test": "NBD-cholesterol fluorescence binding assay", "summary_of_the_method": "as §1"}, "human WT FABP1 T94T": {"target": "T3, human WT FABP1 T94T (Homo sapiens, UniProt P07148)", "T3 sequence (P07148 1-127)": "T2 sequence (P07148 1-127 T94A) with A94T", "test": "NBD-cholesterol fluorescence binding assay", "summary_of_the_method": "as §1"}, "[2]": {"conditions": "aqueous; cited from earlier work"}, "human T94A variant FABP1": {"target": "T4, human T94A variant FABP1 (Homo sapiens, UniProt P07148, T94A)", "T4 sequence (P07148 1-127 T94A)": "T2 sequence (P07148 1-127 T94A)", "test": "Isothermal titration calorimetry", "assay_type": "binding"}, "rat FABP1 [3]": {"target": "T1, rat FABP1", "test": "Isothermal titration calorimetry", "assay_type": "binding"}, "human WT FABP1": {"target": "T5, human WT FABP1 (Homo sapiens, UniProt P07148)", "T5 sequence (P07148 1-127)": "T2 sequence (P07148 1-127 T94A) with A94T", "test": "Isothermal titration calorimetry", "assay_type": "binding"}, "[4]": {"conditions": "NBD-cholesterol 20nM bound to protein, excitation 490 nm, 24°C"}, "[5]": {"conditions": "NBD-cholesterol 20nM, FABP1 0–3.6 μM, hyperbola fit"}, "[6]": {"conditions": "NBD-cholesterol 20nM, FABP1 0–3.6 μM, hyperbola fit, 24°C"}},
  "note": "Positions count from the first letter of the chain named. Values joined by “and” are separate entries in the source; they are usually repeats but may differ in a detail not shown here. Equal entries are not always repeated. Marks after values point to notes of the source that are not given here.",
  "data": [
    {"smiles": "C[C@H](CNc1ccc([N+](=O)[O-])c2nonc12)[C@H]1CC[C@H]2[C@@H]3CC=C4C[C@@H](O)CC[C@]4(C)[C@H]3CC[C@]12C", "note": "[NBD-cholesterol, 22-(N-(7-nitrobenz-2-oxa-1,3-diazol-4-yl)-amino)-23, 24-bisnor-5-cholen-3β-ol]", "values": [
      {"measurement": "Emission max", "setting": "rat FABP1 [1]; [4]", "result": "540.7 ± 0.7", "unit": "nm"},
      {"measurement": "Bmax (fluorescence intensity at saturation)", "setting": "rat FABP1 [1]; [5]", "result": "68.2 ± 7.1", "unit": "A.U."},
      {"measurement": "Kd", "setting": "rat FABP1 [1]; [6]", "result": "480 ± 120", "unit": "nM"},
      {"measurement": "fold higher affinity for NBD-cholesterol than WT", "setting": "human FABP1 T94A variant", "result": "more than 3 fold"},
      {"measurement": "fold lower Kd than WT FABP1 T94T", "setting": "human FABP1 T94A variant", "result": 3.5, "unit": "fold"},
      {"measurement": "maximal fluorescence intensity lower than when bound to WT FABP1 T94T", "setting": "human FABP1 T94A variant", "result": "~40", "unit": "%"},
      {"measurement": "shift of maximum emission, T94A variant compared to WT FABP1 T94T", "setting": "human FABP1 T94A variant", "result": 5, "unit": "nm"},
      {"measurement": "Emission max", "setting": "human FABP1 T94A variant; [4]", "result": "549 nm and 548.9 ± 1.0 ^d, ^e nm"},
      {"measurement": "Bmax (fluorescence intensity at saturation)", "setting": "human FABP1 T94A variant; [5]", "result": "43.4 ± 3.3 ^d, ^e A.U."},
      {"measurement": "Kd", "setting": "human FABP1 T94A variant; [6]", "result": "510 ± 150", "unit": "nM"},
      {"measurement": "Emission max", "setting": "human WT FABP1 T94T; [4]", "result": "544 nm and 543.9 ± 0.5 ^d nm"},
      {"measurement": "Bmax (fluorescence intensity at saturation)", "setting": "human WT FABP1 T94T; [5]", "result": "72.4 ± 7.7", "unit": "A.U."},
      {"measurement": "Kd", "setting": "human WT FABP1 T94T; [6]", "result": "1770 ± 430", "unit": "nM"},
      {"measurement": "blue shift of emission maximum, bound versus aqueous buffer", "setting": "human WT FABP1 T94T; normalized spectra", "result": "~21", "unit": "nm"}
    ]},
    {"smiles": "CC(C)CCC[C@@H](C)[C@H]1CC[C@H]2[C@@H]3CC=C4C[C@@H](O)CC[C@]4(C)[C@H]3CC[C@]12C", "note": "[cholesterol]", "values": [
      {"measurement": "critical micellar concentration", "setting": "[2]", "result": "~30", "unit": "nM"},
      {"measurement": "Kd", "setting": "human T94A variant FABP1", "result": "500 ± 100", "unit": "nM"},
      {"measurement": "TΔS", "setting": "human T94A variant FABP1; ITC, 25 °C, pH 8.0", "result": "5.26 ± 0.24", "unit": "kcal/mol"},
      {"measurement": "n, binding stoichiometry", "setting": "human T94A variant FABP1; ITC, 25 °C, pH 8.0", "result": "0.7 ± 0.2", "unit": "mol/mol"},
      {"measurement": "ΔG, Gibbs free energy change", "setting": "human T94A variant FABP1; ITC, 25 °C, pH 8.0", "result": "-10.8 ± 0.72", "unit": "kcal/mol"},
      {"measurement": "ΔH, enthalpy change", "setting": "human T94A variant FABP1; ITC, 25 °C, pH 8.0", "result": "−23 ± 4 ^b kJ/mol"},
      {"measurement": "fold higher cholesterol-binding affinity than WT FABP1 T94T", "setting": "human T94A variant FABP1; NBD-cholesterol fluorescence and cholesterol ITC binding assays", "result": 3, "unit": "fold"},
      {"measurement": "Kd", "setting": "rat FABP1 [3]", "result": "600 ± 200", "unit": "nM"},
      {"measurement": "TΔS", "setting": "rat FABP1 [3]; ITC, 25 °C, pH 8.0", "result": "5.98 ± 0.72", "unit": "kcal/mol"},
      {"measurement": "n, binding stoichiometry", "setting": "rat FABP1 [3]; ITC, 25 °C, pH 8.0", "result": "0.9 ± 0.1", "unit": "mol/mol"},
      {"measurement": "ΔG, Gibbs free energy change", "setting": "rat FABP1 [3]; ITC, 25 °C, pH 8.0", "result": "-9.8 ± 0.48", "unit": "kcal/mol"},
      {"measurement": "ΔH, enthalpy change", "setting": "rat FABP1 [3]; ITC, 25 °C, pH 8.0", "result": "-3.59 ± 0.24", "unit": "kcal/mol"},
      {"measurement": "Kd", "setting": "human WT FABP1", "result": "1300 ± 400", "unit": "nM"},
      {"measurement": "TΔS", "setting": "human WT FABP1; ITC, 25 °C, pH 8.0", "result": "5.02 ± 0.48", "unit": "kcal/mol"},
      {"measurement": "n, binding stoichiometry", "setting": "human WT FABP1; ITC, 25 °C, pH 8.0", "result": "0.8 ± 0.2", "unit": "mol/mol"},
      {"measurement": "ΔG, Gibbs free energy change", "setting": "human WT FABP1; ITC, 25 °C, pH 8.0", "result": "-9.08 ± 0.72", "unit": "kcal/mol"},
      {"measurement": "ΔH, enthalpy change", "setting": "human WT FABP1; ITC, 25 °C, pH 8.0", "result": "-4.06 ± 0.48", "unit": "kcal/mol"}
    ]}
  ]
}
